Hits are enriched below; roughly 5.1% of the tested compounds scored in any of these assays.
STAT1 activator = activators of IFN-gamma induced STAT1 signaling; NIH 3T3 STAT1-luciferase reporter, luminescence; 100% = IFN-gamma alone, no compound; 200,000 compounds, 2.6% hits; activation (% of control), % at 5.5 µM;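 active = activation above the screen-wide mean activation plus 3 SD, cut at about 130% in these data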;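 note: raw ratio to IFN-gamma control signal so 100% means no change and 0% no light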
STAT3 inh-1 = reduces IL-6 driven STAT3 reporter signal. U3A cells, IL-6 STAT3-luciferase reporter, luminescence; host cell line lacks STAT1. inhibition, % at 5.5 µM. 190,000 compounds, 0.89% hits. AID 862;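 active = inhibition above the mean inhibition across all screened compounds plus 3 SD, cut at about 44% in these data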;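 note: 0% = DMSO only wells and 100% = 100 µM nifuroxazide control wells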
APP 5'UTR act = APP 5'UTR luciferase reporter activation. 190,000 compounds, 1% hits. activation, % at 2 µM. AID 1276. SH-SY5Y APP 5'UTR luciferase reporter, luminescence; zero percent = DMSO vehicle wells;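 active = activation above a set limit, based on mean plus 3 SD of controls, cut at about 140% in these data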
STAT3 activator = activators of IL-6 induced STAT3 signaling; U3A cells, IL-6 STAT3-luciferase reporter, luminescence; 100% = signal with IL-6 EC80 alone; activation (% of control), % at 5.6 µM; 190,000 compounds, 0.91% hits; AID 871;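 active = activation above the screen-wide mean of compound activation plus 3 SD, cut at about 130% in these data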;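 note: 0% = background luminescence of wells with medium and substrate only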
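Material: STAT3-luciferase reporter U3A cells. Controls: IL-6-treated wells, 100% activation. Read-out: % activation versus median of IL-6-stimulated wells. Probe or stimulus: IL-6 stimulus at 33 ng/mL final. Timing: compound 1 h, then IL-6 6 h at 37 °C. Signal: reporter luminescence signal.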
STAT1 inh = inhibitors of IFN-gamma induced STAT1 signaling; NIH 3T3 STAT1-luciferase reporter, luminescence; inhibition, % at 5.5 µM; 200,000 compounds, 0.35% hits;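 active = inhibition above a set limit, the mean inhibition across all tested compounds plus 3 SD, cut at about 34% in these data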;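 note: 0% = IFN-gamma with DMSO and 100% = IFN-gamma with 300 µM nifuroxazide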
NF-kB expr up = compounds increasing NF-kB expression in human neuronal cells. NF-kB reporter expression; stronger effect = higher value. AID 1239. 190,000 compounds, 1.6% hits. fold change at 12.5 µM; in the data active = fold change above about 3.3
STAT3 inh-2 = confirmation of STAT3 signaling inhibitors. 1,200 compounds, 45% hits. U3A cells, IL-6 STAT3 luciferase reporter, luminescence; cell line lacks STAT1. shares compounds with STAT3 inh-1. inhibition, % at 5.7 µM. AID 1265;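 active = inhibition above the hit cutoff computed for the primary STAT3 screen, cut at about 44% in these data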;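 note: 0% = IL-6 plus DMSO and 100% = IL-6 plus nifuroxazide control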
NFkB inh 2 = counter-screen for STAT3 inhibitors: NF-kappaB inhibition; shares compounds with STAT3 inh-1; HEK293T NF-kB luciferase reporter, TNF-alpha induced; inhibition, % at 5.7 µM; 1,200 compounds, 36% hits; AID 1308;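 active = inhibition above the mean of solvent-only control wells plus 3 SD, cutoff set per campaign, cut at about 13% in these data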;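 note: 0% = TNF-alpha with DMSO and 100% = TNF-alpha with MG high control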
STAT1 inh STAT3c = STAT1 inhibition in STAT3 inhibitor counter-screen; shares compounds with STAT3 inh-1; NIH 3T3 STAT1-luciferase reporter, IFN-gamma induced, luminescence; inhibition, % at 5.7 µM; 1,200 compounds, 27% hits;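 active = inhibition above the mean plus 3 SD of solvent-only control wells, limit set per screening run, cut at about 16% in these data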;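 note: 0% = DMSO with IFN-gamma and 100% = nifuroxazide control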
* marks the source's active call; other numbers are inactive results; . = no result shown.

SMILES	STAT1 activator	STAT3 inh-1	APP 5'UTR act	STAT3 activator	STAT1 inh	NF-kB expr up	STAT3 inh-2	NFkB inh 2	STAT1 inh STAT3c
Cc1ccsc1/C=C/c1ccc2ccccc2n1	85.7	46.2*	176.8*	69.1	15.8	4.95*	46.0*	20.0*	6.6
COc1cc(SC)ccc1C(=O)Nc1nccs1	70.0	58.1*	190.4*	52.1	30.8	1.04	31.0	-4.2	-85.0
CCOC(=O)N1CCN(C(=O)CSc2ccc(-c3cccnc3)nn2)CC1	96.1	5.4	-17.9	99.5	4.0	1.03	.	.	.
Cc1nc2ccccc2cc1OCc1ccc(Cl)cc1	89.4	70.6*	.	46.1	11.8	1.23	80.3*	13.4*	4.1
COc1ccc(-c2cc(-c3nnc(COC(=O)CC4CC5CCC4C5)o3)c3ccccc3n2)cc1OC (stereo unspecified)	87.8	17.2	-15.6	86.7	12.6	1.05	.	.	.
O=C(CN1C(=O)C2C3CCC(C3)C2C1=O)N1CCN(Cc2ccccc2)CC1 (stereo unspecified)	100.7	-0.2	-11.7	102.2	-2.6	1.37	.	.	.
COc1ccc2nc3c(cc2c1)c(NC(=O)c1cccs1)nn3CC(C)C	93.9	58.9*	-42.9	50.8	6.7	0.44	54.3*	-9.6	1.8
Cc1noc(NS(=O)(=O)c2ccc(N/C=C\C(=O)c3ccc4c(c3)OCO4)cc2)c1C	118.4	-7.2	21.7	108.6	-20.5	1.32	.	.	.
Cc1[nH]n(-c2cccc(Cl)c2)c(=O)c1C=NC12CN3CN(CN(C3)C1)C2	93.7	9.5	-15.3	99.7	4.9	1.02	.	.	.
Cc1nc(Nc2nc3ccccc3o2)nc2c1CCC2	92.8	69.9*	124.9	45.0	7.8	3.66*	28.1	-7.4	-65.5
COc1ccc(CN(C)CC(=O)Nc2ccc(Cl)cc2C(F)(F)F)c(OC)c1	99.6	-9.6	-0.8	106.5	0.6	1.06	.	.	.
CC(C)c1cc(NC(=O)CCl)on1	103.4	53.1*	-19.1	57.2	-3.8	1.73	20.6	0.7	9.5
CCCn1c2c(c(O)c(C(=O)NC)c1=O)CCCC2	93.4	-4.0	3.7	107.1	7.1	1.08	.	.	.
CC(C)C(NC(=O)c1ccc(C(C)(C)C)cc1)C(=O)Nc1cccc(S(N)(=O)=O)c1 (stereo unspecified)	110.4	43.9*	3.0	65.3	-11.7	1.61	10.1	-1.8	-3.4
COc1ccc(OCc2nnc(SCC(=O)c3ccccc3)o2)cc1	93.3	11.8	6.4	94.3	5.8	1.28	.	.	.
CN(C)c1ccc(C=Nc2ccccc2C(N)=O)cc1	134.7*	45.4*	165.9*	63.1	-38.1	3.73*	31.1	8.6	-44.5
O=C(c1ccc(CNS(=O)(=O)c2ccccc2)cc1)N1CCN(Cc2ccccc2)CC1	96.9	44.4*	14.0	66.4	3.4	0.88	27.6	5.5	-16.2
COc1cccc(/C=C/C(=O)Nc2ccc3c(c2)OCCO3)c1OC	75.9	65.8*	205.0*	47.2	24.6	8.64*	11.7	-20.2	-110.3
CCCCc1ccc(NC(=O)c2cnccn2)cc1	74.5	62.5*	174.2*	48.4	26.0	5.75*	28.9	-23.3	-65.9
C/C(=C\c1ccco1)CN1CCN(Cc2ccc(C)o2)C(CCO)C1 (stereo unspecified)	102.5	-0.2	1.7	103.3	-4.7	0.96	.	.	.
O=C(Nc1ccc(Cc2ccncc2)cc1)c1ccc(S(=O)(=O)N2CCOCC2)cc1	87.5	70.4*	11.9	45.0	13.7	0.51	56.7*	11.8	12.3
O=C(CC(c1ccccc1)c1ccco1)Nc1nccs1 (stereo unspecified)	88.4	-4.5	-0.3	107.3	12.8	1.04	.	.	.
O=C(Nc1ccc2c(c1)OCCO2)c1ccc(CN2CCOCC2)cc1	119.2	3.2	29.9	102.4	-21.0	1.89	.	.	.
Cc1cccc(-n2c(SCC(=O)N3CC(=O)Nc4ccccc43)nc3ccccc3c2=O)c1C	95.7	13.8	-0.6	90.3	4.9	0.58	.	.	.
CCCOc1ccc(C(=O)Nc2ccc(N3CCN(C(C)=O)CC3)cc2)cc1	90.0	17.4	14.1	87.2	10.8	1.03	.	.	.
SMILES	STAT1 activator	STAT3 inh-1	APP 5'UTR act	STAT3 activator	STAT1 inh	NF-kB expr up	STAT3 inh-2	NFkB inh 2	STAT1 inh STAT3c
Cc1ccc(N2C(N)=C(C#N)C(c3cc(CN4CCOCC4)cs3)C3=C2CC(C)(C)CC3=O)cc1 (stereo unspecified)	87.9	15.4	16.4	91.0	10.4	0.94	.	.	.
Cc1nc(C(=O)O)nn1-c1cc(Cl)ccc1Cl	104.5	5.3	-1.1	101.6	-5.9	0.86	.	.	.
Cc1ccccc1OCCCCn1cnc2ccccc21	92.5	60.6*	22.0	49.9	9.2	1.06	52.0*	11.7	13.8
Cc1nc(SCC(=O)Nc2c(C)nn(C)c2C)c2cnn(-c3ccccc3)c2n1	85.3	43.9*	0.6	64.7	16.1	0.83	41.3	11.9	9.8
Cc1cc(C)n(-c2ccc(C(=O)Nc3ccc(S(=O)(=O)NCc4ccco4)cc3)cc2)n1	89.5	74.6*	-6.1	36.9	11.3	0.48	56.0*	17.2*	19.3*
COc1ccc(-c2nc(NC(=O)c3[nH]c(C)c(C(C)=O)c3C)sc2C)cc1	87.2	1.3	28.6	106.8	12.0	0.78	.	.	.
O=C1C2C3c4ccccc4C(c4ccccc43)C2c2nc3ccccc3n21 (stereo unspecified)	93.4	64.2*	-26.4	48.2	3.2	1.05	58.7*	12.4	-2.2
CC1(C)CC(=O)C=C(OC(=O)c2ccc(Cl)cc2)C1	104.9	-1.2	.	105.8	-5.5	1.89	.	.	.
Cc1cccc(NC(=O)c2ccc(S(=O)(=O)N(C)C)cc2)n1	108.4	-3.3	10.8	104.4	-9.1	1.33	.	.	.
CC(NC(=O)CCl)c1ccc(Cl)c(Cl)c1 (stereo unspecified)	99.0	17.4	.	84.5	1.1	1.4	.	.	.
CC1Cc2cc(-c3csc(NC(=O)Cc4cccs4)n3)ccc2N1S(C)(=O)=O (stereo unspecified)	95.0	78.9*	-3.2	34.1	5.5	0.45	78.9*	28.9*	14.5
Cn1nc(C(C)(C)C)cc1C(=O)NCc1ccc(N2CCCC2=O)cc1	78.5	58.9*	16.1	54.3	22.0	0.73	62.8*	29.2*	33.0*
Cc1cc(NC(=O)c2cccc(COc3ccc(Br)cc3)c2)no1	86.2	49.2*	113.2	63.2	15.4	2.66	19.0	40.7*	-15.2
O=C(/C=C/Nc1cccc(O)c1)c1ccccc1	95.0	86.0*	183.5*	31.6	6.7	6.29*	65.3*	-3.1	2.5
CC(C)CCN1CCN(Cc2ccc(C#CCCO)cc2)CC1CCO (stereo unspecified)	103.8	-5.1	1.6	109.0	-6.1	0.99	.	.	.
CC1(C)Cc2c(sc3[nH]c(=S)[nH]c(=O)c23)CO1	105.4	5.7	-16.4	102.5	-5.5	1.36	.	.	.

Compound activity: PubChem, several laboratories
